Here are results for 14 compounds from ChEMBL document CHEMBL1136734, “Discovery of tyrosine-based potent and selective melanocortin-1 receptor small-molecule agonists with anti-inflammatory properties” (J Med Chem, 2003).

SMILES strings stand for the structures. pEC50, pIC50: −log10 of the molar value. The source made the active and inactive calls. The calls are words filed in the database; no cut-off is given here.

Data set [1] concerns the target T1, Melanocyte-stimulating hormone receptor (Homo sapiens, UniProt Q01726). In words: In vitro intrinsic activity against human Melanocortin 1 receptor (MC1R).
Target sequence in this assay (Q01726 whole entry, looked up): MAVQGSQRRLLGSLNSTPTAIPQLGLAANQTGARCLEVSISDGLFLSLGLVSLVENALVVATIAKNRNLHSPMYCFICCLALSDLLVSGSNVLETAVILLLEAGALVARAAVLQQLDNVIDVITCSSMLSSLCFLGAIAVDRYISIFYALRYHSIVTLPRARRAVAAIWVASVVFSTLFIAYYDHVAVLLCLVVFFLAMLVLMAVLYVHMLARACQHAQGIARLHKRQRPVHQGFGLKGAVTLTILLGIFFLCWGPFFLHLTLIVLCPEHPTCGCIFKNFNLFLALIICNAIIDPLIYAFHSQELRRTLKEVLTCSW
Data set [2] addresses T1, Melanocyte-stimulating hormone receptor. Description: In vitro inhibitory concentration against human Melanocortin 1 receptor (MC1R).
Target sequence in this assay (Q01726 whole entry): as the sequence (Q01726 whole entry, looked up) above
Data set [3] has as its target T2, Melanocortin receptor 3 (Homo sapiens, UniProt P41968). In words: In vitro effective concentration towards human Melanocortin 3 receptor (MC3R) was determined by a SPA-based cAMP assay in melanoma cells. Type of data set: cell-based.
Data set [4] has as its target T1, Melanocyte-stimulating hormone receptor. In words: In vitro effective concentration towards human Melanocortin 1 receptor (MC1R) in SPA-based cAMP assay in melanoma cells. Type of data set: cell-based.
Target sequence in this assay (Q01726 whole entry): as the sequence (Q01726 whole entry, looked up) above
The target in data set [5] is T3, Melanocortin receptor 5 (Homo sapiens, UniProt P33032). In words: In vitro effective concentration towards human Melanocortin 5 receptor (MC5R) was determined by a SPA-based cAMP assay in melanoma cells. Type of data set: cell-based.
T3 sequence (P33032 whole entry): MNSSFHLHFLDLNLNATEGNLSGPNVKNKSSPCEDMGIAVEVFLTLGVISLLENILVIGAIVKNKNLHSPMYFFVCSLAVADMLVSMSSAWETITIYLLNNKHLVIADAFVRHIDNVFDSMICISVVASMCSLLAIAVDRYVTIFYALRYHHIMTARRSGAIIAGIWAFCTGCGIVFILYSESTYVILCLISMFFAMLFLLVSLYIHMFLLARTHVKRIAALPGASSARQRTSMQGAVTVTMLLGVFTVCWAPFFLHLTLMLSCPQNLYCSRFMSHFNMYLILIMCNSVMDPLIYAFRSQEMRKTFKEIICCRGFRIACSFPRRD
Data set [6] has as its target T4, Melanocortin receptor 4 (Homo sapiens, UniProt P32245). Description: In vitro effective concentration towards human Melanocortin 4 receptor (MC4R) was determined by a SPA-based cAMP assay in melanoma cells. Type of data set: cell-based.
The target in data set [7] is T2, Melanocortin receptor 3. Description: In vitro intrinsic activity against human Melanocortin 3 receptor (MC3R).
The target of data set [8] is T4, Melanocortin receptor 4. Description: In vitro intrinsic activity against human Melanocortin 4 receptor (MC4R).
The target in data set [9] is T3, Melanocortin receptor 5. Description: In vitro intrinsic activity against human Melanocortin 5 receptor (MC5R). Summed up:
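A SPA-based cAMP assay was run in CHO cells overexpressing human MC-5R. EC50 and intrinsic activity (%) are given ± SEM.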

Data set [10] concerns the target T2, Melanocortin receptor 3. In words: In vitro effective concentration towards human Melanocortin-3 receptor (MC3R) was determined by a SPA-based cAMP assay in melanoma cells. Type of data set: cell-based.
Data set [11] can be described thus: Half life by intravenous administration of 6.8 umol/kg dose in mice. Type of data set: ADME, organism-based. Particulars: mouse, in vivo. Summed up: (§1)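 Balb/c mice (n = 3) given a single intravenous dose of 6.8 μmol/kg in 50:50 PEG400–water, with plasma pharmacokinetic parameters derived from the concentration–time profile.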
The nature of data set [12]: Cmax value was evaluated in mice by intravenous administration of 6.8 umol/kg dose. Type of data set: ADME, organism-based. Details: dose 6.8 umol/kg, route intravenous. The following applies: mouse, in vivo. Put shortly:
as §1

Data set [13] addresses T2, Melanocortin receptor 3. Description: In vitro inhibitory concentration against human Melanocortin 3 receptor (MC3R).
Data set [14] can be described thus: Cl value was determined by intravenous administration of 6.8 umol/kg dose in mice. Type of data set: ADME, organism-based. The following applies: mouse, in vivo. Put shortly: as §1
A short description of data set [15]: MRT value was determined by intravenous administration of 6.8 umol/kg dose in mice. Type of data set: ADME, organism-based. The following applies: mouse, in vivo. Put shortly:
as §1

Data set [16] can be described thus: Vss value was determined by intravenous administration of 6.8 umol/kg dose in mice. Type of data set: ADME, organism-based. Particulars: mouse, in vivo, read-out: Vss. Put shortly: as §1

T2 sequence (P41968 whole entry): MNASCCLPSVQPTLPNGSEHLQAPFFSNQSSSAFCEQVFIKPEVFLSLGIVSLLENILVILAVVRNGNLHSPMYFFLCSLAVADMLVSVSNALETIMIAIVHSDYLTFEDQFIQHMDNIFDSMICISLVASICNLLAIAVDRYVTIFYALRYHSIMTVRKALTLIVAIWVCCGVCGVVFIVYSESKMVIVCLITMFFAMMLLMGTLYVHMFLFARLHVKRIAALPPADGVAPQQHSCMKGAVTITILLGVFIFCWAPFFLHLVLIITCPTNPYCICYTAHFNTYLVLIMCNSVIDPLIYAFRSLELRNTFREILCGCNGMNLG
T4 sequence (P32245 whole entry): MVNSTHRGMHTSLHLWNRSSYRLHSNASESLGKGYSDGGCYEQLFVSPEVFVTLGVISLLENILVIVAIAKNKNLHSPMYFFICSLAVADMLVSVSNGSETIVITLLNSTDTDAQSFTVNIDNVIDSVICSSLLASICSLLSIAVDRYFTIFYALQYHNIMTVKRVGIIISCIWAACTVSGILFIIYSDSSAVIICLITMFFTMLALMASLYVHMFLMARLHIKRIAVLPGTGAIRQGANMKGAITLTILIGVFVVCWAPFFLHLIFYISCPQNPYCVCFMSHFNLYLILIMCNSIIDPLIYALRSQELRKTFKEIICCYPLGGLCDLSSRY

As for `CCCC(=O)C1(c2ccccc2)CCN(C(=O)[C@@H](Cc2ccc(OC)cc2)NC(=O)[C@@H](N)Cc2c[nH]cn2)CC1`, the Intrinsic activity in [1] is 67%.

Turning to `CCCC(=O)C1(c2ccccc2)CCN(C(=O)[C@@H](Cc2ccc(OC)cc2)NC(=O)[C@@H](Cc2cnc[nH]2)NC(=O)c2ccccc2)CC1`, the pIC50 in data set [2] is 8.51. Moreover, the pEC50 is 6.60 in data set [3], 9.72 in data set [4], 5.68 in data set [5] and 8.54 in [6].

In the case of `CCCC(=O)C1(c2ccccc2)CCN(C(=O)[C@@H](Cc2ccc(OC)cc2)NC(=O)[C@H](O)Cc2c[nH]cn2)CC1`, the Intrinsic activity in data set [1] stood at 90%; in data set [7] it was 85%; in [8], 95%; in [9], 20%.

Turning to `CCCC(=O)C1(c2ccccc2)CCN(C(=O)[C@@H](Cc2ccc(OC)cc2)NC(=O)CCc2c[nH]cn2)CC1`, the Intrinsic activity in [1] was determined as 97%; in data set [7], 85%; in data set [8], 92%; in [9] it was 32%.

With `CCCC(=O)C1(c2ccccc2)CCN(C(=O)[C@@H](Cc2ccc(OC)cc2)NC(=O)[C@@H](Cc2c[nH]cn2)NC(C)=O)CC1`, the Intrinsic activity was found to be 96% in data set [1], 90% in [7], 96% in data set [8] and 90% in data set [9]. In data set [2], the pIC50 is 8.29. In addition, the pEC50 in data set [3] was 5.66; in data set [4], 9.46; in data set [5], 5.41; in [6], 7.64.

For `CCCC(=O)C1(c2ccccc2)CCN(C(=O)[C@@H](Cc2ccc(OC)cc2)NC(=O)[C@@H](N)Cc2cnc[nH]2)CC1`, the pIC50 in data set [2] is 5.89. In addition, in data set [4], the pEC50 was 6.40.

Turning to `CCCC(=O)C1(c2ccccc2)CCN(C(=O)[C@@H](Cc2ccc(OC)cc2)NC(=O)[C@H](N)Cc2c[nH]cn2)CC1`, the Intrinsic activity stood at 93% in [1], 98% in [7], 103% in [8] and 40% in data set [9].

Compound `CCCC(=O)C1(c2ccccc2)CCN(C(=O)[C@@H](Cc2ccc(OC)cc2)NC(=O)[C@H](O)Cc2cnc[nH]2)CC1` gave a negative-log IC50 (pIC50) in data set [2] of 8.26. Moreover, the pEC50 in [4] is 8.42; in data set [5], 5.57; in data set [6] it was 7.11; in data set [10], 5.41.

As for `COc1ccc(C[C@@H](NC(=O)[C@H]2Cc3ccccc3CN2)C(=O)N2CCC3(CC2)CN(S(C)(=O)=O)c2ccccc23)cc1`, the Intrinsic activity in data set [1] worked out at 80%; in data set [8], 95%. Further, the figures for the pEC50 in [4] and in data set [6] were 6.66 and 7.40, respectively.

Turning to `CCCC(=O)C1(c2ccccc2)CCN(C(=O)[C@@H](Cc2ccc(OC)cc2)NC(=O)[C@H](N)Cc2cnc[nH]2)CC1`, the pIC50 in data set [2] was 7.49. Also, the pEC50 is 5.77 in data set [3], 8.82 in [4], 5.00 in data set [5] and 6.20 in [6].

Regarding `CCCC(=O)C1(c2ccccc2)CCN(C(=O)[C@@H](Cc2ccc(OC)cc2)NC(=O)CCc2cnc[nH]2)CC1`, the pIC50 in data set [2] was 7.74. Moreover, the pEC50 was 5.15 in data set [3], 8.60 in data set [4], 5.03 in [5] and 6.08 in data set [6].

Take `CCCC(=O)C1(c2ccccc2)CCN(C(=O)[C@@H](Cc2ccc(OC)cc2)NC(=O)[C@H](N)Cc2cncn2C)CC1`: the Intrinsic activity in [1] came out at 34%. Besides, the pIC50 in data set [2] was 5.82. The same compound gave a pEC50 in data set [4] of 6.29.

Regarding `CCCC(=O)C1(c2ccccc2)CCN(C(=O)[C@@H](Cc2ccc(OC)cc2)NC(=O)[C@@H](N)Cc2cncn2C)CC1`, the Intrinsic activity in data set [1] stood at 92%; in data set [7], 2.1%; in data set [8] it was 39%; in [9], 15%. The half-life in data set [11] was 1.5 h. This compound also had a pIC50 in data set [2] of 6.92. Further, the pEC50 in data set [4] was 7.55; in data set [5], 5.36; in [6], 5.59. In [12], this compound displayed a Cmax of 2200 nM. For the same compound, the NA entry in data set [13] is “inactive”. The compound further yielded a clearance in [14] of 110 mL/min/kg. The MRT in data set [15] amounted to 1.2 h. The Vd in data set [16] was determined as 8.2 L/kg.

On to `CCCC(=O)C1(c2ccccc2)CCN(C(=O)[C@@H](Cc2ccc(OC)cc2)NC(=O)[C@@H](Cc2c[nH]cn2)NC(=O)c2ccccc2)CC1`, for which the Intrinsic activity in [1] stood at 98%; in [7], 100%; in data set [8] it was 95%; in data set [9], 65%.
